Measured values taken from ChEMBL document CHEMBL1123659, “2-Phenylindoles. Effect of N-benzylation on estrogen receptor affinity, estrogenic properties, and mammary tumor inhibiting activity” (J Med Chem, 1987).
Values joined by “and” are separate entries in the source; they are usually repeats but may differ in a detail not shown here. Equal entries are not always repeated.

Experiments:
[1] = biological target: Estrogen receptor (Bos taurus) (UniProt Q9XSB5+P49884); test: Relative binding affinity for the calf uterine estrogen receptor by 17-beta-[3H]-estradiol displacement.; type: protein assay
How it was run: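 Calf uterine cytosol (105000g supernatant, 3 mg/mL protein final) in Tris-EDTA-NaN3 buffer, pH 7.5. Incubated with 5 nM 17β-[3H]estradiol and 10^-9–10^-5 M competitor for 18 h at 4 °C. Dextran-coated charcoal added for 90 min, then supernatant radioactivity counted. Nonspecific binding taken with 5 µM estradiol. RBA = molar ratio of estradiol to competitor at 50% displacement ×100.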

[2] = test system: MCF7; test: Effect on [3H]thymidine incorporation into estrogen receptor positive MCF-7 human breast carcinoma cells at 10e-7 M (ex 1); type: functional
How it was run: (§1)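 MCF-7 cells kept in MEM with 5% charcoal-stripped newborn calf serum for two weeks. About 2×10^4 cells per well plated, then one day later exposed to compound in 0.1% ethanol. Ethanol-only controls. Medium changed on day 4. Three days later cells labelled with 1 µCi [3H]thymidine per well for 2 h. TCA-insoluble radioactivity per dish counted, mean of six dishes ± SD, expressed as % T/C.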

[3] = test system: MCF7; test: Effect on [3H]thymidine incorporation into estrogen receptor positive MCF-7 human breast carcinoma cells at 10e-6 M (ex 1); type: functional; how it was run: as §1
[4] = biological target: T1, Estrogen receptor (Mus musculus) (UniProt O08537+P19785); test: Estrogenic activity as Uterus dry weight (mg)/body weight (g) *100 in mice at 625 ug
T1 sequence (O08537 whole entry, looked up): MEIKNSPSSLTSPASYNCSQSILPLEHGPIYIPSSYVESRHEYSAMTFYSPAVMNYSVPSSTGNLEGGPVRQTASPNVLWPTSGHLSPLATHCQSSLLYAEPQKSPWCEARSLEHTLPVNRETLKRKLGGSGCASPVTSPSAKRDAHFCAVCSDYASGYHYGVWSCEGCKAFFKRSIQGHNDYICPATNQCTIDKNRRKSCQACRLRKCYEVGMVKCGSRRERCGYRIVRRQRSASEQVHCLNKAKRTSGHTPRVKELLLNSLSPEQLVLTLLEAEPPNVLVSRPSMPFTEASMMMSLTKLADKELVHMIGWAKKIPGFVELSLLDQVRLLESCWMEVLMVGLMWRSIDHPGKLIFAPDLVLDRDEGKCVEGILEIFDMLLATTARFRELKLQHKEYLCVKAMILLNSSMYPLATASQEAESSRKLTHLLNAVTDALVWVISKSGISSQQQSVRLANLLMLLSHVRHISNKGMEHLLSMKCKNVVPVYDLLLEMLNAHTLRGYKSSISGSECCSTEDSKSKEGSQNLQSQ
T1 sequence (P19785 whole entry, looked up): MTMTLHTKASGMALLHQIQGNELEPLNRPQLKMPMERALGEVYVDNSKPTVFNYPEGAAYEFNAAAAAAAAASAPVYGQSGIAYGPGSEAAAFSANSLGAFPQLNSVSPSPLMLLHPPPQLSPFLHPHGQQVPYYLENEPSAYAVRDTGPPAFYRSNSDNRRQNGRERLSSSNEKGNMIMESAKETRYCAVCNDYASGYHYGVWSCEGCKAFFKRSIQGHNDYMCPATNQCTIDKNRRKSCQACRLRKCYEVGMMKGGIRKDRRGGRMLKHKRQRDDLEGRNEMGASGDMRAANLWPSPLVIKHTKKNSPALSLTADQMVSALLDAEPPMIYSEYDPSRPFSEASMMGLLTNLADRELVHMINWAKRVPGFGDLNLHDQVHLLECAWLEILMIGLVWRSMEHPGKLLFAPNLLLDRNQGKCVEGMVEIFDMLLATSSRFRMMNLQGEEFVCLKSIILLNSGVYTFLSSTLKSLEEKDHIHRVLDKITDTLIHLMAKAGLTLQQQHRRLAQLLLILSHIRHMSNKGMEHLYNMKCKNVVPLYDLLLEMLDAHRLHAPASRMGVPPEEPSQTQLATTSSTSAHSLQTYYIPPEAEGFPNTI

[5] = biological target: T1, Estrogen receptor (Mus musculus); test: Estrogenic activity as Uterus dry weight (mg)/body weight (g) *100 in mice at 25 ug
[6] = biological target: T1, Estrogen receptor (Mus musculus); test: Anti-estrogenic activity as Uterus dry weight (mg)/body weight (g) *100 in mice at 1 ug; type: functional, tissue-based
How it was run: (§2)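 Immature mice, sc injection on three consecutive days of test compound together with a standard 0.4 µg estrone per animal and day. Dose per animal. Control animals got vehicle. Killed 24 h after the last injection. Uteri Bouin-fixed, cleaned, washed in alcoholic LiCl, dried at 100 °C for 24 h and weighed. Read-out is uterine dry weight (mg)/body weight (g) ×100, mean of 10 animals ± SD.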

[7] = biological target: T1, Estrogen receptor (Mus musculus); test: Anti-estrogenic activity as Uterus dry weight (mg)/body weight (g) *100 in mice at 5 ug; type: functional, tissue-based; how it was run: as §2
[8] = biological target: T1, Estrogen receptor (Mus musculus); test: (§3) Estrogenic activity as Uterus dry weight (mg)/body weight (g) *100 in mice with 0.4 ug estrone; type: functional, tissue-based
How it was run: (§4)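 Immature mice given 0.4 µg estrone per animal sc on three consecutive days. Control animals got vehicle. Killed 24 h after the last injection. Uteri fixed in Bouin, dried at 100 °C for 24 h and weighed. Result expressed as uterine dry weight (mg)/body weight (g) ×100, mean of 10 animals ± SD.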

[9] = biological target: T1, Estrogen receptor (Mus musculus); test: Estrogenic activity as Uterus dry weight (mg)/body weight (g) *100 in mice at 5 ug
[10] = biological target: T1, Estrogen receptor (Mus musculus); test: as §3; type: functional, tissue-based; how it was run: as §4; remark: listed apart in the source
[11] = biological target: T1, Estrogen receptor (Mus musculus); test: Percent inhibition of estrone-stimulated uterine growth in mice; type: functional; parameters: concentration or dose not given beside the values; conditions: concentration not given here
How it was run: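 Mouse antiuterotrophic test. Immature mice injected sc on three consecutive days with 0.4 µg estrone plus increasing doses per animal of test compound. Dry uterine weight/body weight ×100 determined 24 h after the last injection, 10 animals per group. Inhibition (%) = 100 − [(E_S,T − E_V)/(E_S − E_V)] ×100, where E_S is estrone alone and E_V is vehicle. Significance by Mann-Whitney U-test.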

[12] = biological target: T1, Estrogen receptor (Mus musculus); test: Anti-estrogenic activity as Uterus dry weight (mg)/body weight (g) *100 in mice at 25 ug; type: functional, tissue-based; how it was run: as §2
[13] = biological target: T1, Estrogen receptor (Mus musculus); test: Anti-estrogenic activity as Uterus dry weight (mg)/body weight (g) *100 in mice at 125 ug; type: functional, tissue-based; how it was run: as §2
[14] = test system: MCF7; test: Effect on [3H]thymidine incorporation into estrogen receptor positive MCF-7 human breast carcinoma cells at 10e-7 M (experiment 2); type: functional; how it was run: as §1
[15] = test system: MCF7; test: Effect on [3H]-thymidine incorporation into estrogen receptor positive MCF-7 human breast carcinoma cells at 10e-6 M (exp 1); type: functional; how it was run: as §1
[16] = test system: MCF7; test: Effect on [3H]-thymidine incorporation into estrogen receptor positive MCF-7 human breast carcinoma cells at 10e-7 M (ex 1); type: functional; how it was run: as §1
[17] = test system: MCF7; test: Effect on [3H]thymidine incorporation into estrogen receptor positive MCF-7 human breast carcinoma cells at 10e-6 M (ex 2); type: functional; how it was run: as §1
[18] = biological target: T1, Estrogen receptor (Mus musculus); test: Anti-estrogenic activity as Uterus dry weight (mg)/body weight (g) *100 in mice at 625 ug; type: functional, tissue-based; how it was run: as §2
[19] = biological target: T1, Estrogen receptor (Mus musculus); test: Anti-estrogenic activity as Uterus dry weight (mg)/body weight (g) *100 in mice at 250 ug; type: functional, tissue-based; how it was run: as §2
[20] = biological target: T1, Estrogen receptor (Mus musculus); test: Anti-estrogenic activity as Uterus dry weight (mg)/body weight (g) *100 in mice at 75 ug; type: functional, tissue-based; how it was run: as §2
[21] = in the assay text read “Estrogenic activity” for “Anti-estrogenic activity”

Cc1c(-c2ccc(O)cc2)n(C(=O)c2ccccc2)c2ccc(O)cc12
relative binding affinity (RBA) [1]: 2.4

Cc1c(-c2ccc(O)cc2)n(Cc2ccccc2)c2cc(O)ccc12
relative binding affinity (RBA) [1]: 11

Cc1c(-c2ccc(O)cc2)n(Cc2ccccc2)c2ccc(O)cc12
T/C [2]: 20.3 ×10^4 per dish | T/C [3]: 17.4 ×10^4 per dish | relative binding affinity (RBA) [1]: 16

Cc1c(-c2ccc(O)cc2)n(CCc2ccccc2)c2ccc(O)cc12
relative binding affinity (RBA) [1]: 2

CC(=O)Oc1ccc(-c2c(C)c3ccc(OC(C)=O)cc3n2-c2ccccc2)cc1
Activity [4]: 34.8 | Activity [5]: 17.8 | Activity [6]: 43.2 | Activity [7]: 41 | Activity [8]: 42 | Activity [9]: 13.4 | Activity [10]: 42 | inhibition [11]: 33% | Activity [12]: 43.5 | Activity [13]: 32.4 | Activity [13, 21]: 26.4

Cc1c(-c2ccc(O)cc2)n(Cc2ccccc2)c2ccccc12
relative binding affinity (RBA) [1]: 0.55

Cc1c(-c2ccc(O)cc2)n(Cc2c(Cl)cccc2Cl)c2ccc(O)cc12
relative binding affinity (RBA) [1]: 3.6

CC/C(=C(\c1ccccc1)c1ccc(OCCN(C)C)cc1)c1ccccc1 [TAMOXIFEN]
T/C [14]: 6.7 ×10^4 per dish and 10.8 ×10^4 per dish | T/C [15]: 2.2 ×10^4 per dish | T/C [16]: 4.5 ×10^4 per dish | T/C [17]: 5.3 ×10^4 per dish

Cc1c(-c2ccc(O)cc2)n(-c2ccccc2)c2cc(O)ccc12
relative binding affinity (RBA) [1]: 7.5

CC(=O)Oc1ccc(-c2c(C)c3cc(OC(C)=O)ccc3n2Cc2ccc(C#N)cc2)cc1
Activity [4]: 27.4 | Activity [18]: 31.5 | Activity [5]: 15.1 | Activity [19]: 30.4 | Activity [8]: 43.7 | Activity [9]: 14 | Activity [10]: 48.2 | Activity [12]: 37.9 | Activity [13]: 30.5 | Activity [13, 21]: 20 | Activity [20]: 34.1

Cc1c(-c2ccc(O)cc2)n(Cc2ccc(Cl)cc2)c2ccc(O)cc12
relative binding affinity (RBA) [1]: 8

Cc1c(-c2ccc(O)cc2)n(Cc2cccc(Cl)c2)c2ccc(O)cc12
relative binding affinity (RBA) [1]: 5.1
